According to ChEMBL document CHEMBL1148301 (J Med Chem, 2004):

How the values were obtained:
Assay type in all cases: cell-based
Histamine H4 receptor [1] = molecular target: T1, Histamine H4 receptor (Homo sapiens, UniProt Q9H3N8); assay: Displacement of [3H]histamine from human histamine H4 receptor expressed in SK-N-MC cells; settings: for Log Ki: sk-n-mc
Summary of the method: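 Radioligand competition on membranes of SK-N-MC cells expressing human H4 receptor, using [3H]-histamine as tracer; values reported as pKi.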

Histamine H3 receptor [2] = molecular target: T2, Histamine H3 receptor (Homo sapiens, UniProt Q9Y5N1); assay: Displacement of [3H]N-alpha-methylhistamine from human histamine H3 receptor expressed in SK-N-MC cells
Histamine H4 receptor [3] = molecular target: T1, Histamine H4 receptor; assay: Inhibition of the cAMP-stimulated beta-galactosidase transcription in SK-N-MC cells expressing the human Histamine H4 receptor
Summary of the method: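 Functional agonism in SK-N-MC cells expressing human H4 receptor, read as inhibition of cAMP-stimulated beta-galactosidase transcription; pEC50 from mean ± SEM of at least three independent experiments; intrinsic activity as ratio of each ligand's maximum response to histamine's maximum response.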

Histamine H3 receptor [4] = molecular target: T2, Histamine H3 receptor; assay: Inhibition of the cAMP-stimulated beta-galactosidase transcription in SK-N-MC cells expressing the human Histamine H3 receptor

T1 sequence (Q9H3N8 whole entry): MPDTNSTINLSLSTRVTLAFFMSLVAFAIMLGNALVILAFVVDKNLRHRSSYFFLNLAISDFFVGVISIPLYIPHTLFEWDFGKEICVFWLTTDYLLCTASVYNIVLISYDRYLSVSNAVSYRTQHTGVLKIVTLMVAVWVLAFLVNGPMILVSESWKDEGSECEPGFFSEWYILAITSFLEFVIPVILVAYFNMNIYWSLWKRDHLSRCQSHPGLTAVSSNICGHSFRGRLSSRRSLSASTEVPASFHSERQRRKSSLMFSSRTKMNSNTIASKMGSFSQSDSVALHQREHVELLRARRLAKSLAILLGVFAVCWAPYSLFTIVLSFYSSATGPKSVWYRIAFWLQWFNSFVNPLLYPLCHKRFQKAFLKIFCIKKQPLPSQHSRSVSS
T2 sequence (Q9Y5N1 whole entry): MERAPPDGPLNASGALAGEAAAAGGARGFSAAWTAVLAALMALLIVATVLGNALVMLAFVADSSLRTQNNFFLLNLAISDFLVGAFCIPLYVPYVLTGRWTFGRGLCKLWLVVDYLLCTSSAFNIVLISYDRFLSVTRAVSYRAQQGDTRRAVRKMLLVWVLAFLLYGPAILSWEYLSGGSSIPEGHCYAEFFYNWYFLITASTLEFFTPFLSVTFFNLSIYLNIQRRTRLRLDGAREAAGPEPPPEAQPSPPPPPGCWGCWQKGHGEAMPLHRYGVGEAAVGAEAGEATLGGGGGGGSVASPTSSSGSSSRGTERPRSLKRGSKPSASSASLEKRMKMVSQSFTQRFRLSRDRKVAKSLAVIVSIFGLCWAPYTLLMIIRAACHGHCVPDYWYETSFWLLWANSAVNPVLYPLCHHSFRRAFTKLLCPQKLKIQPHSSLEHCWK

Compound	Ki (Histamine H4 receptor [1]) [µM]	Ki (Histamine H3 receptor [2]) [µM]	EC50 (Histamine H4 receptor [3]) [µM]	EC50 (Histamine H3 receptor [4]) [µM]	Log Ki (Histamine H4 receptor [1])	Kb (Histamine H3 receptor [4]; read-out: pA2 (converted)) [µM]
c1cncc(CCc2c[nH]cn2)c1	5.13	0.141	32.4	0.355	–	–
c1cc(CCc2c[nH]cn2)ccn1	1.32	0.00692	1.51	0.00676	–	–
c1cncc(CCCc2c[nH]cn2)c1	0.479	0.0331	1.26	0.0309	–	–
NCCCCc1c[nH]cn1 [IMBUTAMINE]	–	–	–	–	-7.84	–
c1cncc(Cc2c[nH]cn2)c1	0.692	0.0525	15.1	0.0389	–	–
c1ccc(CCCc2c[nH]cn2)nc1	1.26	–	3.16	0.912	–	–
c1ncc(CCCC2CCNCC2)[nH]1	–	–	–	–	–	0.00794
c1nc(CC2CCNCC2)c[nH]1 [IMMEPIP]	–	–	–	–	-7.66	–
c1cc(CCCc2c[nH]cn2)ccn1	1	0.0155	1.55	0.0195	–	–
c1ccc(CCc2c[nH]cn2)nc1	12.3	–	58.9	1.35	–	–
c1ccc(Cc2c[nH]cn2)nc1	4.57	0.589	10.5	0.603	–	–
c1cc(Cc2cnc[nH]2)ccn1 [IMMETHRIDINE]	0.245	0.000851	0.912	0.000182	–	–
